Results: paper PMC11923060 (Scientific Reports, 2025)

How the values were obtained:
testes [1] = experiment: Immunofluorescence of tight junction proteins in testicular tissue; type: in vivo, Kunming mice; details: Days 20 and 40, + LPS, compared to the LPS group, n = 10 mice/group
testes [2] = experiment: Western blot of junction proteins in testicular tissue; type: in vivo, Kunming mice; details: Days 20 and 40, + LPS, vs LPS group, n = 10 mice/group
Method in brief: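 Male Kunming mice (8–10 wk), n = 10/group, gavaged with test peptide 0.5 mg/kg or antibiotic control 25 mg/kg in 200 µL saline for 20 d (10 doses) or 40 d (20 doses), then one i.p. LPS 5 mg/kg; killed 24 h later. ~100 mg testis homogenized in RIPA/protease inhibitors; PVDF blocked in skim milk 2 h, primary antibody overnight 4 °C, secondary 2 h, ECL.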

polymyxin B
expression of Claudin-1 (immunofluorescence) (testes [1]): significant increases
expression of N-cadherin (immunofluorescence) (testes [1]): significant increases
protein expression of TWIST1 (Western blot) (testes [2]): significantly inhibited
